Calpain2 inh: inhibitors of pig calpain II; purified calpain II, fluorogenic peptide substrate, 30 min; inhibition, % at 16 µM; actives 0.37% (n = 220,000);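 active = inhibition above about 50%, limit read from the data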
Rad51 HR inh: Rad51 (human) homologous recombination inhibition; inhibition, % at 10 µM; actives 0.085% (n = 200,000); hRad51 DNA strand exchange, fluorescence dequenching; AID 1385;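 active = inhibition above 40% at the single screening dose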
Target sequence (Q06609 whole entry, looked up): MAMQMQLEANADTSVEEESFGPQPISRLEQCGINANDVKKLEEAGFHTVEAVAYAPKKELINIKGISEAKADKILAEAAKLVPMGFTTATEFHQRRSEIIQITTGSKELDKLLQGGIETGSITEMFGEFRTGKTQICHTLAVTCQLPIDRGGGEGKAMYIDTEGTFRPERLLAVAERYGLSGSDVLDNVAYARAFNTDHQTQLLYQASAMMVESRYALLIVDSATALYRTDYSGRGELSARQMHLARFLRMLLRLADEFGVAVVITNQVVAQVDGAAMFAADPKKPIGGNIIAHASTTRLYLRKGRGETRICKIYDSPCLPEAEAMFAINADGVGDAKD
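System: human Rad51 nucleoprotein filaments preassembled on unlabelled ssDNA. Reagent: labelled 47-mer dsDNA for strand exchange. Schedule: 30-min compound preincubation and 15-min exchange, both room temperature. Measured by: FRET fluorescence dequenching, excitation 485 nm, emission 520 nm. Read-out: Fluorescence-based percent inhibition, control- and blank-normalised. Benchmarks: plate controls and plate blanks.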
WT yeast gro inh: growth inhibition of WT yeast, mitochondrial fusion screen; actives 2.1% (n = 190,000); AID 1362; mitochondrial fusion phenotypic screen, WT strain; inhibition, % at 10 µM; in the data active = inhibition above about 58%; tested in S. cerevisiae
PMI act hi M6P: PMI (human) activation, high substrate | P34949 | coupled PMI enzyme assay, resazurin fluorescence, 20 min; active compounds read high; 1 = untreated enzyme, 0 = substrate-free blank | activation factor at 20 µM | actives 0.34% (n = 190,000) | AID 1216;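 active = activation factor of 2 or more at 20 µM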
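Test system – human PMI in coupled enzyme assay · Timing – 20 min incubation at room temperature · Detection – Diaphorase-driven resazurin-to-resorufin fluorescence, excitation 544, emission 590 nm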
L major viab: reduces viability of Leishmania major promastigotes. resazurin fluorescence viability. inhibition, % at 10 µM. actives 9% (n = 200,000). AID 1063; in the data active = inhibition above about 50%;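 note: promastigotes grown with compound for 44 hours at 28 °C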
PMI activator: increases human mannose-6-phosphate isomerase activity | purified human PMI, coupled resazurin fluorescence, 20 min; active compounds read high; 1 = vehicle control, 0 substrate-free wells | activation factor at 20 µM | actives 0.005% (n = 190,000);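 active = activation factor of 2 or more at 20 µM, relative to plate controls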
Each line names hits and unclear results; the compound was inactive in the other large screens. Compounds with a hit are over-represented: about 9.8% of the library has one in this group of screens.

CC(C)OC(=O)N(C)c1ccc(C(O)(C(F)(F)F)C(F)(F)F)cc1	L major viab 100
COc1cc(C(=O)NCC(c2cccnc2)N2CCN(c3ccccc3)CC2)cc(OC)c1OC (stereo not drawn)	L major viab 67
Cc1cc(C)n(CC(=O)N/N=C/c2cccs2)n1	none
CCOC(=O)NC(c1ccc(C(C)C)cc1)C(Cl)(Cl)Cl (stereo not drawn)	WT yeast gro inh 69
CCOC(=O)C(NC(=O)c1ccc(F)cc1)(Nc1sc2c(c1C(N)=O)CCC2)C(F)(F)F (stereo not drawn)	L major viab 74
CN(c1ccccc1)S(=O)(=O)c1ccc(C(=O)N2CCc3ccccc3C2)cc1	L major viab 96.3
COc1ccc(C2=Nn3c([n+](C)c4ccccc43)SC2)cc1	L major viab 100
COc1ccccc1-n1c(=O)c(C#N)c(-c2ccc([N+](=O)[O-])cc2)c2cc(C(=O)c3ccccc3O)cnc21	none (no result: Rad51 HR inh, WT yeast gro inh, PMI act hi M6P, L major viab, PMI activator)
CC1(C)CC(=O)C2=C(C1)N(Cc1ccccc1)C(=O)C2(O)C(F)(F)F (stereo not drawn)	L major viab 66
Cc1ccc(/C=N/Nc2ccc(Cl)nn2)cc1	none (no result: WT yeast gro inh, PMI act hi M6P, L major viab, PMI activator)
O=C(N/N=C/c1ccc([N+](=O)[O-])s1)c1cccc(Br)c1	L major viab 100
CCN(c1ccccc1)S(=O)(=O)c1ccc(OC)c(NC(=O)CN(C)C)c1	none
CN1CCN(c2nc(-c3cccnc3)nc3ccccc23)CC1	WT yeast gro inh 94
COc1ccc(C2NC(c3ccc(OC)cc3OC)C(C)C(=O)C2C)c(OC)c1 (stereo not drawn)	none
COC/C=C/C1=CC2=CC(=O)C(C)(OC(=O)c3cnc4ccccc4n3)C(=O)C2=CN1CCc1c[nH]c2ccccc12 (stereo not drawn)	none (no result: Calpain2 inh, WT yeast gro inh, PMI act hi M6P, L major viab, PMI activator)
COc1cccc(-c2cc(C(=O)Nc3cc(OC)c(OC)c(OC)c3)no2)c1	L major viab 51 (no result: Rad51 HR inh)
COc1ccccc1CCC(=O)Nc1ccc(C)cc1Cl	none
Cc1ccc(-c2csc3ncnc(SCC(N)=O)c23)cc1	none
COC(=O)c1cc(=O)n(Cc2ccc(F)cc2)c(=NCc2ccc(F)cc2)s1	none
CC(C)C(=O)N(c1ccc2oc(=O)sc2c1)S(=O)(=O)c1cccs1	none (no result: Rad51 HR inh)
N#Cc1cn(CC(=O)NCCc2c[nH]c3ccccc23)c2ccccc12	L major viab 88
COCC[N+]1(C)CCCCC1	none (no result: Rad51 HR inh)
CSc1nc(-c2ccccc2)nc(N2CCOCC2)c1C(C)=O	none
Cc1ccc(N(CCC#N)C(=O)CSc2ccc3c(c2)OCCO3)cc1	none
Cc1ccc(C(=O)Nc2nc(C(C)(C)C)cs2)s1	L major viab 55.2
Oc1c(CN2CCCCC2)cc(Br)c2cccnc12	L major viab 100.5
COc1ccc(N2CCN(C(=O)c3ccc(Cn4c(=S)[nH]c5ccc(N6CCOCC6)cc5c4=O)cc3)CC2)cc1	L major viab 91 (no result: Rad51 HR inh)
COc1ccccc1NC(=O)Cn1cncc1-c1ccc([N+](=O)[O-])cc1	none (no result: Rad51 HR inh)
O=S(=O)(c1ccc(-c2nnc(SCc3ccccc3)o2)cc1)N1CCCC1	L major viab 85
CC(C)CC(N)C(=O)OCc1ccc([N+](=O)[O-])cc1 (stereo not drawn)	none (no result: WT yeast gro inh, PMI act hi M6P, L major viab, PMI activator)
Cc1ccc(SCC(=O)Nc2ccc(N3CCN(C)CC3)c(F)c2)c(C)c1	L major viab 100
O=C1CC2(CCCC2)CC(=O)N1CCCCN1CCN(c2ncccn2)CC1	L major viab 60
Cc1cc(=O)oc(C)c1C(=O)NC1CCCCCCC1	none
Cc1ccc(NC(=S)Nc2ccc(S(=O)(=O)N3CCOCC3)cc2)cc1S(=O)(=O)N1CCOCC1	none
CCOc1cc(/C=N/N=C(\N)c2nonc2N)cc(Br)c1OCc1cccc2ccccc12	none
CCOC(=O)c1ccc(NC(=S)NCCC2=CCCCC2)cc1	none
O=C(COC(=O)c1ccc(-c2ccc([N+](=O)[O-])cc2)o1)NC(=O)NC12CC3CC(CC(C3)C1)C2	L major viab 98
Nc1nc[nH]c(=O)c1N=Cc1ccccc1	none (no result: WT yeast gro inh, PMI act hi M6P, L major viab, PMI activator)
CC(C)(C)C1CCC(OCC(O)CN2CCCC2)CC1 (stereo not drawn)	L major viab 99.8

Screening results (PubChem BioAssay)
